The test system of one test is JC. Briefly: Modulatory activity at P-gp in mouse JC cells assessed as lowest drug concentration required to increase intracellular [3H]taxol accumulation pretreated for 30 mins prior to [3H]taxol addition measured after 60 mins by liquid scintillation counting analysis. The format is cell-based. A digest of the protocol: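 JC cells were seeded at about 25% confluency and grown 3–4 days to near confluency. Medium was switched to serum-free, and compounds were preincubated for 30 min at 37 °C. About 0.1 µCi [³H]Taxol (75 Ci/mmol) per well followed, for 60 min at 37 °C. Cells were washed twice with ice-cold PBS and lysed in 1% SDS. Intracellular label was counted by liquid scintillation, and the lowest concentration giving maximal accumulation was recorded.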

A short description of test [1]: Cytotoxicity against mouse JC cells assessed as inhibition of cell survival after 48 hrs by SRB assay. In kind it is functional, cell-based. The procedure, abridged: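 JC (CRL-2116) cells kept in RPMI-1640 with L-glutamine, 10% FBS and 50 μg/ml gentamicin at 37 °C, 5% CO₂. Cells were seeded at about 20% confluency and left 24 h to attach, then exposed to a range of concentrations for 48 h. Cells were PBS-washed, fixed in 10% trichloroacetic acid and stained with 0.4% SRB in 1% acetic acid. Dye was dissolved in 10 mM Tris and absorbance read at 570 nm.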

The nature of test [2]: Ratio of compound IC50 to paclitaxel IC50 for mouse JC cells after 48 hrs by SRB assay. The format is functional. In general terms: Sulforhodamine B stains cellular protein and so reports cell mass.

Each structure is given as a SMILES string. Active and inactive are the calls of the source. The calls are words filed in the database; no cut-off is given here.

`COc1ccccc1Sc1cn(Cc2ccccc2)c2nc(N)nc(C)c12`: in the test with JC, the LED was 1.5 µM. The IC50 in test [1] worked out at 11 µM.

As to `Cc1nc(N)nc2c1c(Sc1ccc(Cl)cc1)cn2Cc1ccccc1`, the LED result in the test on JC is “inactive”. Moreover, the half-inhibitory concentration (IC50) in test [1] amounted to 7.5 µM.

`COc1ccccc1Cn1cc(Sc2ccccc2OC)c2c(C)nc(N)nc21`: in the test on JC, the LED entry was “inactive”. Further, in test [1], the IC50 was 9 µM.

As to `Cc1nc(N)nc2c1c(Sc1ccccc1)cn2Cc1ccccc1`, in the test on JC, the LED result is “inactive”. Moreover, the IC50 in test [1] amounted to 4 µM.

Take `CC(=O)O[C@H]1C(=O)[C@@]2(C)[C@H]([C@H](OC(=O)c3ccccc3)[C@]3(O)C[C@H](OC(=O)[C@H](O)[C@@H](NC(=O)c4ccccc4)c4ccccc4)C(C)=C1C3(C)C)[C@]1(OC(C)=O)CO[C@@H]1C[C@@H]2O` [PACLITAXEL]: the IC50 in test [1] amounted to 0.15 µM.

Consider `COc1cccc(Cn2cc(CCc3cc(OC)c(OC)c(OC)c3)c3c(C)nc(N)nc32)c1`, for which the LED in the test on JC stood at 0.5 µM. In addition, the IC50 in test [1] is 1.4 µM.

As to `COc1ccc(Cn2cc(CCc3cc(OC)c(OC)c(OC)c3)c3c(C)nc(N)nc32)cc1OC`, the LED in the test on JC amounted to 1.2 µM. For the same compound, the IC50 in test [1] worked out at 1.5 µM.

On to `COc1cc(CCc2cn(Cc3cc(OC)c(OC)c(OC)c3)c3nc(N)nc(C)c23)cc(OC)c1OC`, for which, in the test on JC, the LED result is “inactive”. The “Ratio IC50” value in test [2] was determined as 6.6. Moreover, in test [1], the IC50 is 1 µM.

A word on the IC50: it is the concentration that inhibits the measured activity by half.

Source of the values: ChEMBL document CHEMBL2331097, “Synthesis of 5,7-disubstituted-4-methyl-7H-pyrrolo[2,3-d]pyrimidin-2-amines as microtubule inhibitors” (Bioorg Med Chem, 2013).
